We go through one compound from ChEMBL document CHEMBL6182829, “Developing peptide-based fusion inhibitors as an antiviral strategy utilizing coronin 1 as a template” (RSC Med Chem, 2025).

For assay [1], the system named is Lipid bilayer. As to the kind of experiment: Inhibition of PEG-induced DOPC/DOPE/DOPG/CH (50/30/10/10 mol%) small unilamellar vesicles assessed as content leakage at 1:100 compound: lipid concentration preincubated for 10 mins followed by PEG addition by fluorescence based analysis relative to control. An outline of the steps:
(§1)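 Leakage read as loss of fluorescence from vesicles co-encapsulating 8 mM TbCl3 and 80 mM DPA, external probe removed. Lipid 200 μM; peptide 2 μM added 10 min before 6% (w/v) PEG at 37 °C. 100% leakage set with 0.1% (w/v) Triton X-100.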

Assay [2] has as its system Lipid bilayer. In words: Inhibition of PEG-induced DOPC/DOPE/DOPG/CH (40/30/10/20 mol%) small unilamellar vesicles assessed as content leakage at 1:100 compound: lipid concentration preincubated for 10 mins followed by PEG addition by fluorescence based analysis (reference value: 11.1 +/- 0.4 %). An outline of the steps: as §1
The subject of assay [3] is Lipid bilayer. As to the kind of experiment: Reduction of apparent rotational correlation time in DOPC/DOPE/DOPG/CH (50/30/10/10 mol%) small unilamellar vesicles at 2 to 10 uM by TMA-DPH anisotropy analysis. To be noted: dose 2-10 µM. In a few lines:
(§2)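 Apparent rotational correlation time of TMA-DPH from the Perrin equation, combining steady-state anisotropy and mean lifetime with r0 = 0.4. SUVs at 200 μM lipid with varying peptide, in TES/NaCl/CaCl2/EDTA buffer pH 7.4 at 37 °C; at least three measurements.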

For assay [4], the system named is Lipid bilayer. In words: Inhibition of PEG-induced DOPC/DOPE/DOPG (60/30/10 mol%) small unilamellar vesicle assessed as content leakage at 1:100 compound: lipid concentration preincubated for 10 mins followed by PEG addition by fluorescence based analysis (reference value: 11.7 +/- 0.4 %). An outline of the steps:
as §1

For assay [5], the system named is Lipid bilayer. As to the kind of experiment: Inhibition of PEG-induced DOPC/DOPE/DOPG/CH (40/30/10/20 mol%) small unilamellar vesicles assessed as content mixing at 1:100 compound: lipid concentration preincubated for 10 mins followed by PEG addition by spectrofluorometric analysis relative to control. An outline of the steps: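 Content mixing by Tb3+/DPA complex fluorescence. Vesicles loaded with 8 mM TbCl3 or 80 mM DPA, external probe removed by gel filtration. Mixed 1:1 at 200 μM lipid; peptide 2 μM added 10 min before 6% (w/v) PEG, 37 °C. Normalised to co-encapsulated and detergent-treated samples.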

For assay [6], the system named is Lipid bilayer. In words: Disruption of interfacial region in DOPC/DOPE/DOPG/CH (50/30/10/10 mol%) small unilamellar vesicles at 2 to 10 uM by TMA-DPH based fluorescence anisotropy. To be noted: dose 2-10 µM. An outline of the steps:
(§3)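 TMA-DPH steady-state anisotropy in SUVs (200 μM total lipid) across a range of peptide concentrations. Excitation 360 nm, emission 428 nm, 5 nm slits. Buffer 10 mM TES, 100 mM NaCl, 1 mM CaCl2, 1 mM EDTA, pH 7.4, 37 °C. Anisotropy from polarised intensities with G-factor correction; mean ± S.E. of at least three measurements.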

Assay [7] has as its system Lipid bilayer. In words: Inhibition of PEG-induced DOPC/DOPE/DOPG/CH (50/30/10/10 mol%) small unilamellar vesicles assessed as increase in lipid mixing at 1:100 compound: lipid concentration preincubated for 10 mins followed by PEG addition by spectrofluorometric analysis relative to control. An outline of the steps:
(§4)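 Lipid mixing followed as FRET dilution. Vesicles carrying 0.8 mol% NBD-PE and Rh-PE mixed 1:9 with probe-free vesicles at 200 μM lipid. Peptide 2 μM added 10 min before 6% (w/v) PEG at 37 °C. NBD donor intensity rise recorded over time; TX-100 defines complete mixing.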

The test system of assay [8] is Lipid bilayer. In words: Binding affinity to DOPC/DOPE/DOPG/CH (40/30/10/20 mol%) small unilamellar vesicles assessed as membrane organization and dynamic by measuring increase in fluorescence intensity at 1:100 compound: lipid concentration by tryptophan fluorescence based spectrofluorometric analysis. In a few lines: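 Tryptophan fluorescence spectra of the peptide recorded in buffer and with SUVs. Lipid:peptide 100:1, total lipid 200 μM, in 10 mM TES, 100 mM NaCl, 1 mM CaCl2, 1 mM EDTA, pH 7.4. At least three independent measurements averaged.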

Assay [9] has as its system Lipid bilayer. In words: Inhibition of PEG-induced DOPC/DOPE/DOPG/CH (40/30/10/20 mol%) small unilamellar vesicles assessed as increase in lipid mixing at 1:100 compound: lipid concentration preincubated for 10 mins followed by PEG addition by spectrofluorometric analysis relative to control. An outline of the steps: as §4
The test system of assay [10] is Influenza A virus H3N2. As to the kind of experiment: Antiviral activity against Influenza A virus X-31 (H3N2) infected in MDCK cells assessed as reduction in viral M1 protein expression level incubated for 48 hrs post infection by Western blot analysis. Format: functional, organism-based. An outline of the steps: (§5)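 Cells seeded at 0.25 × 10^6 per well and co-infected with virus–peptide mixtures as in the CPE assay. Lysed in RIPA with protease inhibitor 48 h post-infection, protein by BCA. Run on 12% SDS-PAGE, transferred to PVDF, blocked in 3% milk. Probed with anti-M1 (1:1000) and HRP anti-mouse IgG (1:10 000); β-actin as loading control after stripping.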
On the technique in general: A western blot detects proteins with antibodies after separation by electrophoresis.

Assay [11] deals with Lipid bilayer. As to the kind of experiment: Reduction of apparent rotational correlation time in DOPC/DOPE/DOPG/CH (40/30/10/20 mol%) small unilamellar vesicles at 2 to 10 uM by TMA-DPH anisotropy analysis. To be noted: dose 2-10 µM. In a few lines: as §2
The subject of assay [12] is Influenza A virus H3N2. As to the kind of experiment: Antiviral activity against Influenza A virus X-31 (H3N2) infected in human A549 cells assessed as reduction in virus-induced cytopathic effect preincubated for 48 hrs followed by viral infection for 45 mins by light microscopic analysis. Format: functional, organism-based. Particulars: time 2925.0 min. In a few lines: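 A549 cells infected with virus–peptide mixtures at increasing peptide concentrations, then assessed by light microscopy for cytopathic effect 48 h after infection.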

For assay [13], the system named is Lipid bilayer. As to the kind of experiment: Reduction of apparent rotational correlation time in DOPC/DOPE/DOPG (60/30/10 mol%) small unilamellar vesicles at 2 to 10 uM by TMA-DPH anisotropy analysis. Particulars: dose 2-10 µM. In a few lines:
as §2

Assay [14] deals with Lipid bilayer. As to the kind of experiment: Disruption of interfacial region in DOPC/DOPE/DOPG (60/30/10 mol%) small unilamellar vesicles at 2 to 10 uM by TMA-DPH based fluorescence anisotropy. To be noted: dose 2-10 µM. An outline of the steps:
as §3

The subject of assay [15] is Lipid bilayer. As to the kind of experiment: Inhibition of PEG-induced DOPC/DOPE/DOPG (60/30/10 mol%) small unilamellar vesicles assessed as lipid mixing at 1:100 compound: lipid concentration preincubated for 10 mins followed by PEG addition by spectrofluorometric analysis (reference value: 57.4 +/- 2.2 %). In a few lines:
as §4

Assay [16] deals with Influenza A virus H3N2. In words: Antiviral activity against Influenza A virus X-31 (H3N2) infected in human A549 cells assessed as reduction in viral M1 protein expression level incubated for 48 hrs post infection by Western blot analysis. Format: functional, organism-based. An outline of the steps: as §5
The subject of assay [17] is Influenza A virus H3N2. As to the kind of experiment: Antiviral activity against Influenza A virus X-31 (H3N2) infected in human A549 cells assessed as inhibition of viral infection preincubated for 48 hrs followed by viral infection for 45 mins by MTT assay. In kind it is functional, organism-based. To be noted: X-31, A549. In a few lines:
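A549 or MDCK cells seeded 1.5 × 10^4 per well, grown 24 h. Virus premixed with two-fold serial peptide dilutions in serum-free medium with trypsin (2.5 μg ml-1). Cells infected 45 min at 37 °C, washed, then kept 48 h in medium with 0.1% FBS, 0.3% BSA and trypsin. MTT 4 h, absorbance 570 nm. CPE inhibition normalised to cell and virus controls, dose-response fit for EC50; at least 3 sets.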
On the technique in general: Tetrazolium assays rely on reduction of a dye to a coloured formazan, in cell work by metabolically active cells.

Active and inactive are the calls of the source. The calls are words filed in the database; no cut-off is given here. Where a SMILES comes first, the peptide text is derived from it.

Take `CC[C@H](C)[C@H](NC(=O)[C@H](CC(C)C)NC(=O)[C@H](C)NC(=O)[C@@H](NC(=O)[C@H](Cc1ccccc1)NC(=O)[C@H](CCCCN)NC(=O)[C@@H]1CCCN1C(=O)[C@H](CC(N)=O)NC(=O)[C@@H](NC(=O)[C@H](C)NC(=O)[C@H](CS)NC(=O)[C@H](Cc1ccccc1)NC(=O)CNC(=O)[C@H](CO)NC(=O)[C@H](CC(=O)O)NC(=O)[C@H](Cc1c[nH]c2ccccc12)NC(=O)[C@@H](NC(=O)[C@@H](N)[C@@H](C)O)[C@@H](C)O)C(C)C)C(C)C)C(=O)N[C@@H](CS)C(=O)N[C@@H](CC(=O)O)C(=O)N[C@@H](Cc1c[nH]c2ccccc12)C(=O)N[C@@H](CO)C(=O)NCC(=O)O` (H-TTWDSGFCAVNPKFVALICDWSG-OH): the inhibition in the assay with Lipid bilayer [1] came out at 40%; in the assay with Lipid bilayer [2], 14.4%; in the assay with Lipid bilayer [4] it was 8.7%; in the assay on Lipid bilayer [5], 33%; with Lipid bilayer [7], 6%; in the assay with Lipid bilayer [9] it was 8%. Besides, the inhibition in the assay with Lipid bilayer [15] is 69%. Moreover, the outcome with Lipid bilayer [3], in the assay with Lipid bilayer [6], with Lipid bilayer [8], in the assay with Lipid bilayer [11], with Lipid bilayer [13] and in the assay on Lipid bilayer [14] was Active. The Activity entry in the assay with Influenza A virus H3N2 [10], in the assay on Influenza A virus H3N2 [12] and in the assay on Influenza A virus H3N2 [16] was “Dose-dependent-effect” each time. Further, the EC50 in the assay on Influenza A virus H3N2 [17] is approximately 20.4 µM.

By inhibition is commonly meant how much of the control response was suppressed. One may read the EC50 as the concentration that produces a half-maximal response.
